ChEMBL document CHEMBL4177770, “Discovery of MK-6169, a Potent Pan-Genotype Hepatitis C Virus NS5A Inhibitor with Optimized Activity against Common Resistance-Associated Substitutions” (J Med Chem, 2018)

How the values were obtained:
[1] = Resistance ratio of EC90 for NS3 A156T mutant in HCV genotype 1b infected in HuH7 replicon cells to EC90 for NS5A in HCV genotype 1a infected in HuH7 replicon cells; assay type: cell-based
[2] = AUC in Wistar Han rat at 100 mg/kg, po by LC/MS method; assay type: ADME, organism-based; conditions: in vivo
Outline: (§1)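 Single rising oral dose study in fed male Wistar Han rats, dosed PO in 10% TWEEN at the indicated doses. Plasma was obtained by centrifuging the blood, and compound levels were determined by LC/MS.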

[3] = Resistance ratio of EC90 for NS5A in HCV genotype 3a infected in HuH7 replicon cells to EC90 for NS5A in HCV genotype 1a infected in HuH7 replicon cells; assay type: cell-based
[4] = Resistance ratio of EC90 for NS5A M31V mutant in HCV genotype 2b infected in HuH7 replicon cells to EC90 for NS5A in HCV genotype 1a infected in HuH7 replicon cells; assay type: cell-based
[5] = tested on: Hepatitis C virus subtype 1a; test: Resistance ratio of EC90 for NS5A Y93H mutant in HCV genotype 1a infected in HuH7 replicon cells to EC90 for NS5A in HCV genotype 1a infected in HuH7 replicon cells; assay type: cell-based
[6] = target: T1, Nonstructural protein 5A (Hepatitis C virus) (UniProt Q5L478); test: Inhibition of NS5A L31F mutant in HCV genotype 3a infected in HuH7 replicon cells assessed as decrease in viral replication after 3 days by RT-PCR method; assay type: cell-based; conditions: Hepatitis C virus subtype 3a
T1 sequence (whole entry): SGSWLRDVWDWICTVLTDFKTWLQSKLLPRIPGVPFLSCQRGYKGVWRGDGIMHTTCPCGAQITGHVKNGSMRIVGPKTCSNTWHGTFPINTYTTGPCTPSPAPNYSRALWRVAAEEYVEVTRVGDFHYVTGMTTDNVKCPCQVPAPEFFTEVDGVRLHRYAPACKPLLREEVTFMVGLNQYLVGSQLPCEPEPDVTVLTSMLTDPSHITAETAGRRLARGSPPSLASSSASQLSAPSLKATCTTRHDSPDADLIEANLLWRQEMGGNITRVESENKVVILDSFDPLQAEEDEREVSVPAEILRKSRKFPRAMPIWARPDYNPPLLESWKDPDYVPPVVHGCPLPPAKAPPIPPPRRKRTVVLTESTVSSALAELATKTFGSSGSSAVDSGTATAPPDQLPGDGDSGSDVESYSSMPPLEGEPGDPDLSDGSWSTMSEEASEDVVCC

[7] = tested on: Hepatitis C virus subtype 1a; test: Resistance ratio of EC90 for NS5A Y93N mutant in HCV genotype 1a infected in HuH7 replicon cells to EC90 for NS5A in HCV genotype 1a infected in HuH7 replicon cells; assay type: cell-based
[8] = Tmax in Wistar Han rat at 300 mg/kg, po by LC/MS method; assay type: ADME, organism-based; conditions: in vivo; outline: as §1
[9] = Tmax in Wistar Han rat at 100 mg/kg, po by LC/MS method; assay type: ADME, organism-based; conditions: in vivo; outline: as §1
[10] = Oral bioavailability in Beagle dog at 5 mg/kg by LC/MS method; assay type: ADME, organism-based, Canis lupus familiaris; conditions: in vivo
Outline: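 Beagle dogs, two animals per dosing group. Oral dose was given in 10% TWEEN. Blood was collected and spun to plasma, and plasma compound levels were measured by LC/MS.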

[11] = Resistance ratio of EC90 for NS5A A92T mutant in HCV genotype 1b infected in HuH7 replicon cells to EC90 for NS5A in HCV genotype 1a infected in HuH7 replicon cells; assay type: cell-based
[12] = target: T1, Nonstructural protein 5A (Hepatitis C virus); test: Inhibition of NS5A R81W mutant in HCV genotype 1a infected in HuH7 replicon cells assessed as decrease in viral replication after 3 days by RT-PCR method; assay type: cell-based; conditions: Hepatitis C virus subtype 1a
[13] = Resistance ratio of EC90 for NS5A L31V mutant in HCV genotype 4a infected in HuH7 replicon cells to EC90 for NS5A in HCV genotype 1a infected in HuH7 replicon cells; assay type: cell-based
[14] = Resistance ratio of EC90 for NS5A A92K mutant in HCV genotype 1b infected in HuH7 replicon cells to EC90 for NS5A in HCV genotype 1a infected in HuH7 replicon cells; assay type: cell-based
[15] = target: T1, Nonstructural protein 5A (Hepatitis C virus); test: Inhibition of NS5A L31V mutant in HCV genotype 3a infected in HuH7 replicon cells assessed as decrease in viral replication after 3 days by RT-PCR method; assay type: cell-based; conditions: Hepatitis C virus subtype 3a
[16] = tested on: Nonstructural protein 5A (Hepatitis C virus), Q5L478 [UNDEFINED MUTATION]; test: Inhibition of NS5A L31M/Y93H double mutant in HCV genotype 1b infected in HuH7 replicon cells assessed as decrease in viral replication after 3 days by RT-PCR method; assay type: cell-based; conditions: Hepatitis C virus subtype 1b

COC(=O)N[C@H](C(=O)N1CCC[C@H]1c1ncc(-c2cc(F)c3c(c2)O[C@@H](c2ccc(C4CC4)s2)n2c-3cc3cc(-c4cnc([C@@H]5CCCN5C(=O)[C@@H](NC(=O)OC)[C@@H]5CCOC(C)(C)C5)[nH]4)ccc32)[nH]1)C(C)C
Ratio [1]: 1
AUC [2]: 7.82 µM·h
Ratio [3]: 2
Ratio [4]: 5
Ratio [5]: 8
EC90 [6]: 0.29 nM
Ratio [7]: 16
Tmax [8]: 5 h
Tmax [9]: 2 h
bioavailability [10]: 14.9%
Ratio [11]: 1
EC90 [12]: 0.00032 nM
Ratio [13]: 2
Ratio [14]: 6
EC90 [15]: 3.2 nM
EC90 [16]: 0.19 nM
